Activity calls are given as the source filed them. The calls are words filed in the database; no cut-off is given here.
Tests used:
[1] = molecular target: Eukaryotic initiation factor 4A-I (Homo sapiens) (UniProt P60842); assay: Inhibition of eIF4A (unknown origin) expressed in Escherichia coli BL21(DE3) at 100 uM preincubated for 10 mins followed by ATP and fluorescently-labeled RNA addition measured after 10 mins by real-time fluorescence assay
How it was run: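 Recombinant eIF4A from E. coli BL21(DE3), Talon-purified, at 500 nM in pH 6.0 MES-KOH buffer (10 mM K acetate, 2.5 mM MgCl2, 1% glycerol, 1 mM DTT). Preincubated with 100 µM compound (2% DMSO final) for 10 min at 22°C. Started with 50 nM labeled RNA plus 1 mM ATP, then real-time fluorescence read for 10 min at 25°C. Percent inhibition from slopes versus DMSO and water (no-ATP) controls.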

[2] = molecular target: Probable ATP-dependent RNA helicase DDX17 (Homo sapiens, UniProt Q92841); assay: Inhibition of DDX17 (unknown origin) expressed in Escherichia coli BL21(DE3) preincubated for 10 mins followed by ATP addition measured after 120 mins by malachite green dye-based assay
How it was run: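 Compound gradient 100 to 0.0457 µM (3-fold), final DMSO 2%, 10 min at 37°C. Reaction started with 250 µM ATP at 37°C, phosphate read by malachite green OD660 at 120 min. IC50 from normalized % inhibition versus log concentration.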

[3] = molecular target: ATP-dependent RNA helicase DDX39A (Homo sapiens, UniProt O00148); assay: Inhibition of DDX39A (unknown origin) expressed in Escherichia coli BL21(Rosetta 2) preincubated for 10 mins followed by ATP addition measured after 60 mins by malachite green dye-based assay
How it was run: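 His-tagged DDX39A at 500 nM in MES-KOH pH 6.0 buffer (10 mM KOAc, 2.5 mM MgCl2, 1% glycerol, 1 mM DTT). Eight-point 3-fold series 100 to 0.0457 µM, 2% DMSO final, 10 min preincubation at 37°C. Started with 250 µM ATP, 60 min at 37°C, then malachite green read at OD660. EDTA 20 mM served as positive control. IC50 by semi-log fit of normalized inhibition.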

[4] = molecular target: ATP-dependent RNA helicase DDX3X (Homo sapiens, UniProt O00571); assay: Inhibition of DDX3 (unknown origin) preincubated for 10 mins followed by ATP addition by malachite green dye-based assay
How it was run: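 Compounds 100 to 0.0457 µM, 2% DMSO final, 10 min at 37°C. Initiated with 250 µM ATP at 37°C. Released phosphate detected with malachite green at OD660. IC50 fitted from normalized percent inhibition on a semi-log plot.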

[5] = molecular target: Eukaryotic initiation factor 4A-I (Homo sapiens) (UniProt P60842)
[6] = molecular target: Transitional endoplasmic reticulum ATPase (Homo sapiens, UniProt P55072); assay: Inhibition of p97 (unknown origin) expressed in Escherichia coli BL21(DE3) preincubated for 10 mins followed by ATP addition measured after 60 mins by malachite green dye-based assay
How it was run: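 Compound series 100 to 0.0457 µM, 2% DMSO final, 10 min at 37°C. Started with 200 µM ATP, incubated 60 min at 37°C, then malachite green OD660 read. IC50 from semi-log fit of normalized % inhibition.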

[7] = molecular target: Heat shock 70 kDa protein 1A (Homo sapiens, UniProt P0DMV8); assay: Inhibition of HSPA1A (unknown origin) expressed in Escherichia coli BL21(DE3) preincubated for 10 mins followed by ATP addition by malachite green dye-based assay
How it was run: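 His-tagged HSPA1A, induced at 16°C, used at 1,000 nM in 50 mM Tris-HCl pH 7.4, 150 mM KCl, 10 mM MgCl2. Compounds 100 to 0.0457 µM, 2% DMSO final, 10 min preincubation at 37°C. Reaction started with 200 µM ATP at 37°C, phosphate detected by malachite green OD660. IC50 by semi-log fit of normalized inhibition.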

[8] = molecular target: Eukaryotic initiation factor 4A-I (Homo sapiens) (UniProt P60842); assay: Inhibition of eIF4A1 (unknown origin) expressed in Escherichia coli BL21(DE3) at 0.01 to 100 uM using Poly(U) RNA as substrate preincubated for 10 mins followed by substrate addition measured after 60 mins by malachite green dye-based assay
How it was run: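 Compound dilutions 100 to 0.0457 µM, 2% DMSO final, 10 min at 37°C. ATP added and reaction run 60 min at 37°C, then malachite green OD660 read. DMSO 2% and 20 mM EDTA served as controls. IC50 from semi-log fit.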

[9] = molecular target: Eukaryotic initiation factor 4A-I (Homo sapiens) (UniProt P60842); assay: Inhibition of eIF4A (unknown origin) expressed in Escherichia coli BL21(DE3) at 100 uM preincubated for 10 mins followed by ATP and fluorescently-labeled RNA addition measured after 10 mins by real-time fluorescence assay relative to control
How it was run: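 Real-time fluorescence helicase assay. eIF4A at 500 nM in MES-KOH pH 6.0 buffer, preincubated 10 min at 22°C with compound at 100 µM, 2% DMSO final. Started with 50 nM labeled RNA plus 1 mM ATP, or water as control, and read for 10 min at 25°C. % inhibition = 100 − ((A−B)/(C−B)×100), using the slopes of compound (A), water (B) and DMSO (C) traces.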

Sequence of Eukaryotic initiation factor 4A-I (Homo sapiens) (P60842 whole entry): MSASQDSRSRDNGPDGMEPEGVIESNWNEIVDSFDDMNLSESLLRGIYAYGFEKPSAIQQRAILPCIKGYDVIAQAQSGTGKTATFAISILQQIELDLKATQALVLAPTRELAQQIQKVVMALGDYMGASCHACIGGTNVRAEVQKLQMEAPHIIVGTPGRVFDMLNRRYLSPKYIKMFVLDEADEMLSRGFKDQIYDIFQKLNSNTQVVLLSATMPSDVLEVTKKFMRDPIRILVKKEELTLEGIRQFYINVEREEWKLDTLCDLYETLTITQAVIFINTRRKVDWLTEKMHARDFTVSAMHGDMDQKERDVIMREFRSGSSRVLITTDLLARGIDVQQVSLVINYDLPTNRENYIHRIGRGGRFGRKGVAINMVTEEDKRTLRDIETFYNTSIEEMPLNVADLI
Sequence of Transitional endoplasmic reticulum ATPase (P55072 whole entry): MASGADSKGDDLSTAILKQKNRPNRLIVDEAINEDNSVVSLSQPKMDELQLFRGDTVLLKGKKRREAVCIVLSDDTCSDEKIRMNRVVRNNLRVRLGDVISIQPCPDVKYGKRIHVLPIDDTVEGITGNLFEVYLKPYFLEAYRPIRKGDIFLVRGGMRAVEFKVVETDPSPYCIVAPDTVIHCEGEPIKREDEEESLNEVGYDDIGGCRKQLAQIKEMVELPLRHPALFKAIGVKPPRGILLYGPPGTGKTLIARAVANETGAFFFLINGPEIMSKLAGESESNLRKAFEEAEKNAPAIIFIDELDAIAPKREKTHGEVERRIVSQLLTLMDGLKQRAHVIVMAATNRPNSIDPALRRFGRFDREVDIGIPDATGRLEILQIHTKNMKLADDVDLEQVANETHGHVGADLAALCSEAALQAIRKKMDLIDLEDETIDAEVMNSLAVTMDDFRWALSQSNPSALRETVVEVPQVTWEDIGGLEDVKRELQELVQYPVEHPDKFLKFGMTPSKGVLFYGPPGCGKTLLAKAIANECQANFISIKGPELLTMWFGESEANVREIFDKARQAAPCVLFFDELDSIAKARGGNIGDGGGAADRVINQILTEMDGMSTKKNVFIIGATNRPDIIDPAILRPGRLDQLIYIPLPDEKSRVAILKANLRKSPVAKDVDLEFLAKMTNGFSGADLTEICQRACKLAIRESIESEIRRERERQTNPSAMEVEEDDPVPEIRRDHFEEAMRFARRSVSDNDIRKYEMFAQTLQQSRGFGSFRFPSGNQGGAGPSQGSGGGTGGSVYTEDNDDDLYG
Sequence of Heat shock 70 kDa protein 1A (P0DMV8 whole entry): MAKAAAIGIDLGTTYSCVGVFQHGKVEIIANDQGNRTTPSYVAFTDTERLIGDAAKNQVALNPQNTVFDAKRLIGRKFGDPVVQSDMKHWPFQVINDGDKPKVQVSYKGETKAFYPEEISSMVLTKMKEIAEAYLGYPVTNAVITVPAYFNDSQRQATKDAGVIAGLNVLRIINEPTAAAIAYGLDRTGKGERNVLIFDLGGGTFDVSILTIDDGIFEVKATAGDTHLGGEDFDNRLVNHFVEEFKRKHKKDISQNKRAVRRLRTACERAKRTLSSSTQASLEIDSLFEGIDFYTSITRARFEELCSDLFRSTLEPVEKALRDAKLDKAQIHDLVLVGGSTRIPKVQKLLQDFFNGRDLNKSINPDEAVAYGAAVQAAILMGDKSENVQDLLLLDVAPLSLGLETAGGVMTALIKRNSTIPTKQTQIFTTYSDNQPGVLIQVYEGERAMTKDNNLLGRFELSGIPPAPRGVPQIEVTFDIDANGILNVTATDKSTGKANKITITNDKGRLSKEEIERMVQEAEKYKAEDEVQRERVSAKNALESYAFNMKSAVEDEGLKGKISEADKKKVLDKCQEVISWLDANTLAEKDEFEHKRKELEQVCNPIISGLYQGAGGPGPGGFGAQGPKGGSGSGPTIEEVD
Sequence of ATP-dependent RNA helicase DDX39A (O00148 whole entry): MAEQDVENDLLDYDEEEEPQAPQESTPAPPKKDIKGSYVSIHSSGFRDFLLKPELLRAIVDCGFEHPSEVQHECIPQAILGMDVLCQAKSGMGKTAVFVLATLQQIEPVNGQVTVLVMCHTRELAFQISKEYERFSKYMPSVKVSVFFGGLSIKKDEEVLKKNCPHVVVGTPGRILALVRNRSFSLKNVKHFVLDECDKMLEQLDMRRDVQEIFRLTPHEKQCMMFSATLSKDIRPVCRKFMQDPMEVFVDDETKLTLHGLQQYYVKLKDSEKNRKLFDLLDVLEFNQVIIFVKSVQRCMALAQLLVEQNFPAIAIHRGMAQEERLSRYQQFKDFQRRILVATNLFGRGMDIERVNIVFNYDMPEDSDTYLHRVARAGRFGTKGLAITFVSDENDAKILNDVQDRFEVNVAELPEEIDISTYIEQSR
Sequence of Probable ATP-dependent RNA helicase DDX17 (Q92841 whole entry): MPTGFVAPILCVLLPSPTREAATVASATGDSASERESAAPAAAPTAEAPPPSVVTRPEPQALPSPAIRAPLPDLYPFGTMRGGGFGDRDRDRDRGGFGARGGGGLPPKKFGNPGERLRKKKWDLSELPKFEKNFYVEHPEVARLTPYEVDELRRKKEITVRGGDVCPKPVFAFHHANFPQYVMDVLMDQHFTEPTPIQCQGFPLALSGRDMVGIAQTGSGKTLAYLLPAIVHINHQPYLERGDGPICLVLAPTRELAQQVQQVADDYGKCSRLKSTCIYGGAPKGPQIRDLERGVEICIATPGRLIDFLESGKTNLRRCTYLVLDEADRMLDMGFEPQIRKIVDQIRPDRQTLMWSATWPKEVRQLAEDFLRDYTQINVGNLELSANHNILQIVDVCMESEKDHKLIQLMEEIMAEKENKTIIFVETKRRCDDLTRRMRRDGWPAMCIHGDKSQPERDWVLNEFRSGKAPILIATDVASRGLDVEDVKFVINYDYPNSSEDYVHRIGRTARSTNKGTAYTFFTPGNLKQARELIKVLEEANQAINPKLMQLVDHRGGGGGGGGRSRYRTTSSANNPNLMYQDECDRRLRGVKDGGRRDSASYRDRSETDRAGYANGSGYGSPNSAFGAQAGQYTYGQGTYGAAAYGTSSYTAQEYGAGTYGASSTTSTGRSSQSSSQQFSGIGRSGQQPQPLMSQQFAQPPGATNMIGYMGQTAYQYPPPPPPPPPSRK
Sequence of ATP-dependent RNA helicase DDX3X (O00571 whole entry): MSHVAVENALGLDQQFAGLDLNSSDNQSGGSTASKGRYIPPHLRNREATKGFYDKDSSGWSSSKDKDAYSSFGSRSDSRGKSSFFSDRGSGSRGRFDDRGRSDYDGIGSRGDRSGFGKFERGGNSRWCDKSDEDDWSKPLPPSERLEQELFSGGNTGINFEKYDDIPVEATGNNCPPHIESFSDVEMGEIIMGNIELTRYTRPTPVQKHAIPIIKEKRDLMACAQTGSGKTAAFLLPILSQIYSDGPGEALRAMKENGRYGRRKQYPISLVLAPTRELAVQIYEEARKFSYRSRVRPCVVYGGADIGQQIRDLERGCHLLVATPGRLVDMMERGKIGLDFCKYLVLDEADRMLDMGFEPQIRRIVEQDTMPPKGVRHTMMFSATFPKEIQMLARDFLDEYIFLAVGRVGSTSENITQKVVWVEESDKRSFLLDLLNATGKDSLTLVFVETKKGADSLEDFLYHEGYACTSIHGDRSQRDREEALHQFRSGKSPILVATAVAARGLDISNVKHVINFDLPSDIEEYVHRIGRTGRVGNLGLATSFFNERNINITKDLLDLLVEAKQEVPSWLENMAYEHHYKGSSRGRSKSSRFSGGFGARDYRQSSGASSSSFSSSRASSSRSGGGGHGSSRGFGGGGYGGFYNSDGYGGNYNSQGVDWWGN

Row | Compound | inhibition [1] | IC50 [2] | IC50 [3] | IC50 [4] | Kis [5] | IC50 [6] | IC50 [7] | inhibition [8] | inhibition [9]
1 | C[C@H]1C[C@@]2(O[C@H]3C[C@H]4[C@@H]5CC[C@H]6C[C@H](O)CC[C@]6(C)[C@H]5[C@@H](O)C[C@]4(C)[C@H]3[C@@]2(C)O)OC1(C)C | Active |  |  |  |  |  |  |  | 
2 | C=C1CC[C@@](C)(c2cc(Br)c(C)cc2O)[C@H]1C | Active | > 100 µM | > 100 µM | > 100 µM | 3.86 µM | > 100 µM | > 100 µM | Active | 
3 | CC(C)=C[C@@H]1C[C@H](C)c2c(O)cc(C)c3c2C1=C(C)C(=O)C3=O [ELISABATIN A] |  | > 100 µM | > 100 µM | > 100 µM | 55 µM | > 100 µM | > 100 µM | Active | 34%

Source: ChEMBL document CHEMBL4043127, “ATP-competitive, marine derived natural products that target the DEAD box helicase, eIF4A” (Bioorg Med Chem Lett, 2017)
